Assay type in all cases: functional, cell-based
For data set [1], the target named is T1, ATP-dependent translocase ABCB1 (Homo sapiens, UniProt P08183). As to the kind of experiment: TP_TRANSPORTER: increase in Vinblastine intracellular accumulation of 6',7'-Dihydroxybergamottin at a concentration of 20uM in LLC-GA5-COL150 cells. The conditions noted are these: pig, llc-ga5-col150, 20 µM. The method, boiled down:
(§1)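 LLC-GA5-COL150 (LLC-PK1 transfected with human MDR1; grown with 150 ng ml⁻¹ colchicine, withdrawn 6 h before assay) and parental LLC-PK1 seeded in four-well dishes and grown 3 days. Cells were incubated 90 min with 20 nM [³H]vinblastine ± inhibitor in HEPES buffer, pH 7.4, 37°C, then washed in ice-cold buffer. Read-out was cell/medium ratio per mg protein (Lowry) by scintillation. Uptake potentiation ratio = % of control in transfectant / % of control in LLC-PK1 × 100; mean ± s.e.m., n=3.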

For data set [2], the target named is T1, ATP-dependent translocase ABCB1. Briefly: TP_TRANSPORTER: increase in saquinavir intracellular accumulation of 6',7'-Dihydroxybergamottin at a concentration of 20uM in LLC-GA5-COL150 cells. The settings on record: pig, llc-ga5-col150, 20 µM. In short, it runs like this:
(§2)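 LLC-GA5-COL150 (human MDR1-transfected LLC-PK1; colchicine withdrawn 6 h before assay) and LLC-PK1 control cells were grown 3 days in four-well dishes. Uptake of 5 µM [¹⁴C]saquinavir ± inhibitor ran 90 min in pH 7.4 HEPES buffer at 37°C and was stopped with ice-cold washes. Cell/medium ratio was normalised to Lowry protein. Potentiation ratio = % of control (MDR1 cells) / % of control (LLC-PK1) × 100; mean ± s.e.m. of three experiments.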

Data set [3] has the same target. Briefly: TP_TRANSPORTER: increase in saquinavir intracellular accumulation of Tangeretin at a concentration of 20uM in LLC-GA5-COL150 cells. The settings on record: pig, llc-ga5-col150, 20 µM. In short, it runs like this:
as §2

Data set [4] has the same target. Briefly: TP_TRANSPORTER: increase in Vinblastine intracellular accumulation of Tangeretin at a concentration of 20uM in LLC-GA5-COL150 cells. The conditions noted are these: pig, llc-ga5-col150, 20 µM. In short, it runs like this:
as §1

The target is the same in data set [5]. As to the kind of experiment: TP_TRANSPORTER: increase in Vinblastine intracellular accumulation in the presence of MK-571 at 50uM in LLC-GA5-COL150 cells. The settings on record: pig, llc-ga5-col150, 50 µM. The method, boiled down:
as §1

For data set [6] the target is unchanged. As to the kind of experiment: TP_TRANSPORTER: increase in Vinblastine intracellular accumulation of Nobiletin at a concentration of 20uM in LLC-GA5-COL150 cells. The conditions noted are these: pig, llc-ga5-col150, 20 µM. In short, it runs like this: as §1
For data set [7] the target is unchanged. Briefly: TP_TRANSPORTER: increase in saquinavir intracellular accumulation in the presence of Nobiletin at 20uM in LLC-GA5-COL150 cells. The settings on record: pig, llc-ga5-col150, 20 µM. The method, boiled down: as §2
Data set [8] shares this target. As to the kind of experiment: TP_TRANSPORTER: increase in saquinavir intracellular accumulation in the presence of Sulfinpyrazone at 5mM in LLC-GA5-COL150 cells. The settings on record: pig, llc-ga5-col150, 5000 µM. In short, it runs like this:
as §2

The target is the same in data set [9]. As to the kind of experiment: TP_TRANSPORTER: increase in Vinblastine intracellular accumulation in the presence of Sulfinpyrazone at 5mM in LLC-GA5-COL150 cells. The conditions noted are these: pig, llc-ga5-col150, 5000 µM. The method, boiled down: as §1
For data set [10] the target is unchanged. Briefly: TP_TRANSPORTER: increase in Vinblastine intracellular accumulation in the presence of Probenecid at 5mM in LLC-GA5-COL150 cells. The settings on record: pig, llc-ga5-col150, 5000 µM. The method, boiled down:
as §1

Data set [11] has the same target. Briefly: TP_TRANSPORTER: increase in saquinavir intracellular accumulation in the presence of Probenecid at 5mM in LLC-GA5-COL150 cells. The conditions noted are these: pig, llc-ga5-col150, 5000 µM. In short, it runs like this:
as §2

The target is the same in data set [12]. As to the kind of experiment: TP_TRANSPORTER: increase in Vinblastine intracellular accumulation in the presence of Bergamottin at 20uM in LLC-GA5-COL150 cells. The conditions noted are these: pig, llc-ga5-col150, 20 µM. In short, it runs like this: as §1

From ChEMBL document CHEMBL2073766, “Effects of grapefruit juice and orange juice components on P-glycoprotein- and MRP2-mediated drug efflux” (Br J Pharmacol, 2004) come the findings set out here.

Each structure is given as a SMILES string.

T1 sequence (P08183 whole entry): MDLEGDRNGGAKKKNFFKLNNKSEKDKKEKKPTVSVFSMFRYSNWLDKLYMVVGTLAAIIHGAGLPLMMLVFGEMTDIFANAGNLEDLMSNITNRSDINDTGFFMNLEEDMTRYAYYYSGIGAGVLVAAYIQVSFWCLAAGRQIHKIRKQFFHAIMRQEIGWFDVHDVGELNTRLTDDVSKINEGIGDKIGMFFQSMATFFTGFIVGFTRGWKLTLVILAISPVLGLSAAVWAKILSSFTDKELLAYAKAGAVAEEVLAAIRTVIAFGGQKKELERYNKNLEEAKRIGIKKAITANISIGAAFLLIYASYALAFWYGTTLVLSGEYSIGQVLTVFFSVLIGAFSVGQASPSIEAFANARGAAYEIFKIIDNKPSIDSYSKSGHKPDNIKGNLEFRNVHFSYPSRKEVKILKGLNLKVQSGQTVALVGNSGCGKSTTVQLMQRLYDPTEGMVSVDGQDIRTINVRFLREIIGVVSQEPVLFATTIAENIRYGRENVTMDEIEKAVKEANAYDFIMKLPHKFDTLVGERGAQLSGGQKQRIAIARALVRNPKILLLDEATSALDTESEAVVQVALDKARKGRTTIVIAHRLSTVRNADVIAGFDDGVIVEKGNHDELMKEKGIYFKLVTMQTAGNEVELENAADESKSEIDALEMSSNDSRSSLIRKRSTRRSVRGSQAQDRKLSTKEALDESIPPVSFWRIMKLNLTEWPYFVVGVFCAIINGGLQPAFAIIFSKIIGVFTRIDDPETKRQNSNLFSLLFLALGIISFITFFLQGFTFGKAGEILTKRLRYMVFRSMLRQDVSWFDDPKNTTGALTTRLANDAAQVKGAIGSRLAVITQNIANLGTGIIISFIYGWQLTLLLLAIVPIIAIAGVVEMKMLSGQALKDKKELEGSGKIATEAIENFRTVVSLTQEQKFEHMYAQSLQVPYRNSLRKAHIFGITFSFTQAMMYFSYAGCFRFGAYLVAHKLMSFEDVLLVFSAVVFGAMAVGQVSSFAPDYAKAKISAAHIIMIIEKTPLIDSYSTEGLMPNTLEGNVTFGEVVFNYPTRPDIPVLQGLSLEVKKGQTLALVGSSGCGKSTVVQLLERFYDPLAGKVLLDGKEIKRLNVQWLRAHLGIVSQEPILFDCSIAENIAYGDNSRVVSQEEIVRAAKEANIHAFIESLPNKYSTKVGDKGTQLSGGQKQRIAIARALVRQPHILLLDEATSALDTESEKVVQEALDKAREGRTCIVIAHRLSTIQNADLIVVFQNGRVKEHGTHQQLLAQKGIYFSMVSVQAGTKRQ

As for `C/C(=C\COc1c2ccoc2cc2oc(=O)ccc12)CC[C@@H](O)C(C)(C)O`, the Activity entry in data set [1] and in data set [2] was “inhibitor [+]” each time. For the compound `COc1ccc(-c2cc(=O)c3c(OC)c(OC)c(OC)c(OC)c3o2)cc1` [TANGERETIN], the Activity entry in data set [3] and in data set [4] was “inhibitor [+]” in each case. On to `CN(C)C(=O)CCSC(SCCC(=O)O)c1cccc(/C=C/c2ccc3ccc(Cl)cc3n2)c1` (configuration not stated) [MK-571], for which, in data set [5], the Activity result is “is not an inhibitor [-]”. For `COc1ccc(-c2cc(=O)c3c(OC)c(OC)c(OC)c(OC)c3o2)cc1OC` [NOBILETIN], the Activity entry in [6] was “inhibitor [+]”; in data set [7], “is not an inhibitor [-]”. Regarding `O=C1C(CC[S+]([O-])c2ccccc2)C(=O)N(c2ccccc2)N1c1ccccc1` (configuration not stated) [SULFINPYRAZONE], the Activity result in [8] and in [9] was “is not an inhibitor [-]” each time.

With `CCCN(CCC)S(=O)(=O)c1ccc(C(=O)O)cc1` [PROBENECID], the Activity result in [10] and in data set [11] was “is not an inhibitor [-]” in each case.

As for `CC(C)=CCC/C(C)=C/COc1c2ccoc2cc2oc(=O)ccc12` [BERGAMOTTIN], the Activity entry in data set [12] was “is not an inhibitor [-]”.
